Here are results for six compounds from ChEMBL document CHEMBL4613262, “Revisiting Aldehyde Oxidase Mediated Metabolism in Drug-like Molecules: An Improved Computational Model” (J Med Chem, 2020).

Data set [1] addresses T1, Aldehyde oxidase (Homo sapiens, UniProt Q06278).
T1 sequence (Q06278 whole entry): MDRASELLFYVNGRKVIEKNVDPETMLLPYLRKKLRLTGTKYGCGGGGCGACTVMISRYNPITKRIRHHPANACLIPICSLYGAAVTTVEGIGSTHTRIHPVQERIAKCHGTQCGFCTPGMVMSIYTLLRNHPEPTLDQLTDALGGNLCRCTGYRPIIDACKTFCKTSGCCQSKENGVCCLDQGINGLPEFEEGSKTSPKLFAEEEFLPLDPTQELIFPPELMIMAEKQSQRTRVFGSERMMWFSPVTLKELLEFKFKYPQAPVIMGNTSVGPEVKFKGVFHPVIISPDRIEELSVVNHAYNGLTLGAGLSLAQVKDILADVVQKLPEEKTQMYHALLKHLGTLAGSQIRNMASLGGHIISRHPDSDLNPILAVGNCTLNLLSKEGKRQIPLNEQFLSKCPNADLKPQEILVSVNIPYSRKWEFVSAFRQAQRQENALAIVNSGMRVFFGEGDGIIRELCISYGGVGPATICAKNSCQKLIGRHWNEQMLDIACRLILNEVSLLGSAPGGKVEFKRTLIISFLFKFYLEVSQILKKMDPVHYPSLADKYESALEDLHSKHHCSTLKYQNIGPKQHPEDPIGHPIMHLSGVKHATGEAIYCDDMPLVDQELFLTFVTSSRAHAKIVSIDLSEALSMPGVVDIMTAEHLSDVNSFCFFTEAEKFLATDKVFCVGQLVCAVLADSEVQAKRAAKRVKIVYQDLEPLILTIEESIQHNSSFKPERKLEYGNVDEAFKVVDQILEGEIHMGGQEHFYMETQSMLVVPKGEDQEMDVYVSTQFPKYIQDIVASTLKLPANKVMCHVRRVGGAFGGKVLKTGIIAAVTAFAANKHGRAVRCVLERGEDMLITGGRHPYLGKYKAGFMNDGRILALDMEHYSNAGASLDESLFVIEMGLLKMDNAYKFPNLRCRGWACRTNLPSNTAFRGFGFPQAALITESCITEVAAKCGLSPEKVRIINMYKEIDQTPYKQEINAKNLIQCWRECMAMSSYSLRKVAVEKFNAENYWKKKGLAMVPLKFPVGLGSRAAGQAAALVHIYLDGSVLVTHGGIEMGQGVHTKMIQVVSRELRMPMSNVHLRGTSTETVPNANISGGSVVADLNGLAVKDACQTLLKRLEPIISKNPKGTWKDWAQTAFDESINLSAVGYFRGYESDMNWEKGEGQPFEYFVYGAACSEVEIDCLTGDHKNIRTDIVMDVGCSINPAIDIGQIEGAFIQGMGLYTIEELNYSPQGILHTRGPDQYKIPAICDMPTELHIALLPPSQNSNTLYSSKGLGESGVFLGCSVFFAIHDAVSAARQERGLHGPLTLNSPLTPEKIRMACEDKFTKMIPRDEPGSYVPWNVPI
Nature of the data set: Substrate activity at aldehyde oxidase in human liver cytosol assessed as mono-oxide metabolite formation at 10 uM measured after 3 hrs in presence of AOX inhibitor hydralazine by UPLC/Q-TOF MS analysis. The format is ADME, subcellular. The procedure, abridged:
(§1)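 Human liver cytosol (2 mg/mL final protein) in 100 mM potassium phosphate pH 7.4 with 2 mM MgCl2, 10 μM test compound, 100 μM inhibitor, DMSO 1.1% final. Pre-incubated 3 min at 37°C, started by adding compound, run 3 h at 37°C, stopped with ice-cold acetonitrile. Supernatant analysed by UPLC/Q-TOF MS (positive ESI) for oxidative metabolite peak area. Inhibition ratio taken against no-inhibitor controls; triplicate.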

Data set [2] deals with T1, Aldehyde oxidase. Nature of the data set: Substrate activity at aldehyde oxidase in human liver cytosol assessed as mono-oxide metabolite formation at 10 uM measured after 3 hrs in presence of AOX inhibitor raloxifene by UPLC/Q-TOF MS analysis. The format is ADME, subcellular. The procedure, abridged:
as §1

As to `O=C(c1cncc(Br)c1)N1CCC(N2CCCC2)CC1`, the Drug metabolism result in data set [1] and in data set [2] was “Metabolite_Notdetected” in each case.

Turning to `N#C/C(=C\c1ccc(-c2cc(Cl)ccc2Cl)o1)C(=O)Nc1cccc2ncccc12`, the Drug metabolism entry in data set [1] and in data set [2] was “Metabolite_Notdetected” in each case.

For `Cc1cc(Nc2ccc(NC(=O)c3ccc(Nc4ccnc5ccccc45)cc3)cc2)nc(N)n1`, the Drug metabolism result in data set [1] and in data set [2] was “Metabolite_Notdetected” each time.

Regarding `O=C(NCC(=O)N1CCCC1)Nc1ccc2cnccc2c1`, the Drug metabolism entry in data set [1] and in data set [2] was “Metabolite_Notdetected” each time.

`Cl.Cl.Fc1cc(-c2cccc3ncc(-c4cnn(C5CCNCC5)c4)nc23)cc(F)c1CN1CCOCC1`: the Drug metabolism entry in data set [1] and in data set [2] was “Metabolite_Notdetected” throughout.

For the compound `Cl.O=C(Nc1ccccc1-c1cn2c(CN3CCNCC3)csc2n1)c1cnc2ccccc2n1`, the Drug metabolism result in data set [1] and in data set [2] was “Metabolite_Notdetected” each time.
